Source: ChEMBL document CHEMBL3779805, “Orally bioavailable pyridine and pyrimidine-based Factor XIa inhibitors: Discovery of the methyl N-phenyl carbamate P2 prime group” (Bioorg Med Chem, 2016)

Columns and labels:
Plasma = assay: Anticoagulant activity in human plasma assessed as concentration required for 50% increase in activated partial thromboplastin time by automated coagulation analyzer; assay type: functional
Procedure, shortened: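 aPTT clotting assay in pooled normal human plasma on an automated coagulation analyzer with commercial reagents. EC1.5x is the inhibitor plasma concentration giving a 50% increase in clotting time over the no-inhibitor control.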

Coagulation factor XI = Coagulation factor XI (Homo sapiens, UniProt P03951)
Plasminogen = Plasminogen (Homo sapiens, UniProt P00747); assay: Inhibition of human plasmin assessed as reduction in release of p-nitroaniline after 10 to 120 mins by Michaelis-Menten equation analysis
Procedure, shortened: (§1)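 Purified human enzymes with commercial synthetic peptide substrates. IC50 from 4–11 inhibitor concentrations, run in duplicate at a fixed substrate concentration (standard error <20%). Ki = IC50/(1+S/Km), assuming competitive inhibition.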

[1] = Clearance in beagle dog plasma at 0.28 mg/kg, iv and 0.62 mg/kg, po administered in cassette format by LC-MS/MS method; assay type: ADME, organism-based, Canis lupus familiaris
Procedure, shortened: (§2)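 Dogs dosed iv and po in N-in-1 (cassette) format. The same vehicle was used for both routes: 70% water, 10% ethanol, 10% dimethylacetamide, 10% polypropylene glycol.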

Plasma kallikrein = Plasma kallikrein (Homo sapiens, UniProt P03952); assay: Inhibition of human plasma kallikrein assessed as reduction in release of p-nitroaniline after 10 to 120 mins by Michaelis-Menten equation analysis; assay type: cell-free; procedure, shortened: as §1
[2] = Volume of distribution at steady state in beagle dog plasma at 0.28 mg/kg, iv and 0.62 mg/kg, po by LC-MS/MS method; assay type: ADME, organism-based, Canis lupus familiaris; settings: read-out: Vdss; procedure, shortened: as §2
Prothrombin = Prothrombin (Homo sapiens, UniProt P00734); assay: Inhibition of human coagulation thrombin assessed as reduction in release of p-nitroaniline after 10 to 120 mins by Michaelis-Menten equation analysis; procedure, shortened: as §1
[3] = AUC in beagle dog plasma at 0.28 mg/kg, iv and 0.62 mg/kg, po by LC-MS/MS method; assay type: ADME, organism-based, Canis lupus familiaris; procedure, shortened: as §2
[4] = target: Urokinase-type plasminogen activator (Homo sapiens, UniProt P00749); assay: Inhibition of human urokinase assessed as reduction in release of p-nitroaniline after 10 to 120 mins by Michaelis-Menten equation analysis; procedure, shortened: as §1
Coagulation factor X = Coagulation factor X (Homo sapiens, UniProt P00742); assay: Inhibition of human coagulation factor 10a assessed as reduction in release of p-nitroaniline after 10 to 120 mins by Michaelis-Menten equation analysis; procedure, shortened: as §1
[5] = Oral bioavailability in beagle dog plasma at 0.62 mg/kg by LC-MS/MS method; assay type: ADME, organism-based, Canis lupus familiaris; procedure, shortened: as §2
Coagulation factor VII = target: T1, Coagulation factor VII (Homo sapiens, UniProt P08709); assay: Inhibition of human coagulation factor 7a assessed as reduction in release of p-nitroaniline after 10 to 120 mins by Michaelis-Menten equation analysis; procedure, shortened: as §1
T1 sequence (P08709 whole entry): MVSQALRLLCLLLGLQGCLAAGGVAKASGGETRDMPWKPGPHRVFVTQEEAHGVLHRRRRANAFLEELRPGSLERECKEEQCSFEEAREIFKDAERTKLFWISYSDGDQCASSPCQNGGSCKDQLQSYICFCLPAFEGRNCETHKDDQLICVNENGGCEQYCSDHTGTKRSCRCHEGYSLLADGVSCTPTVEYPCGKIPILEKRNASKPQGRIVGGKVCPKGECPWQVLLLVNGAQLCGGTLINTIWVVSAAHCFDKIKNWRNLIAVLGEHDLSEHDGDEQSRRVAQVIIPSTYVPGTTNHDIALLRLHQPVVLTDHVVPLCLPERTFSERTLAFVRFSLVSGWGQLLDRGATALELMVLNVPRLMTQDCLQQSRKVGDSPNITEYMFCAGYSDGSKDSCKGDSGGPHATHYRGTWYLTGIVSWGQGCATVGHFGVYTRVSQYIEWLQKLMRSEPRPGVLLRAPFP

[6] = target: Vitamin K-dependent protein C (Homo sapiens, UniProt P04070); assay: Inhibition of human activated protein C assessed as reduction in release of p-nitroaniline after 10 to 120 mins by Michaelis-Menten equation analysis; procedure, shortened: as §1
[7] = Half life in beagle dog plasma at 0.28 mg/kg, iv and 0.62 mg/kg, po by LC-MS/MS method; assay type: ADME, organism-based, Canis lupus familiaris; procedure, shortened: as §2
Coagulation factor IX = Coagulation factor IX (Homo sapiens, UniProt P00740); assay: Inhibition of human coagulation factor 9a assessed as reduction in release of p-nitroaniline after 10 to 120 mins by Michaelis-Menten equation analysis; procedure, shortened: as §1
Trypsin = Trypsin (Homo sapiens, UniProt P07477+P07478+P35030); assay: Inhibition of human coagulation trypsin assessed as reduction in release of p-nitroaniline after 10 to 120 mins by Michaelis-Menten equation analysis; assay type: protein assay; procedure, shortened: as §1
[8] = target: Tissue-type plasminogen activator (Homo sapiens, UniProt P00750); assay: Inhibition of human TPA assessed as reduction in release of p-nitroaniline after 10 to 120 mins by Michaelis-Menten equation analysis; procedure, shortened: as §1
[9] = Inhibition of human […] chymotrypsin assessed as reduction in release of p-nitroaniline after 10 to 120 mins by Michaelis-Menten equation analysis
[10] = Volume of distribution at steady state in beagle dog plasma at 0.2 mg/kg, iv and 0.29 mg/kg, po by LC-MS/MS method; assay type: ADME, organism-based, Canis lupus familiaris; settings: read-out: Vdss; procedure, shortened: as §2
[11] = AUC in beagle dog plasma at 0.2 mg/kg, iv and 0.29 mg/kg, po by LC-MS/MS method; assay type: ADME, organism-based, Canis lupus familiaris; procedure, shortened: as §2
[12] = Oral bioavailability in beagle dog plasma at 0.29 mg/kg by LC-MS/MS method; assay type: ADME, organism-based, Canis lupus familiaris; procedure, shortened: as §2
[13] = Half life in beagle dog plasma at 0.2 mg/kg, iv and 0.29 mg/kg, po by LC-MS/MS method; assay type: ADME, organism-based, Canis lupus familiaris; procedure, shortened: as §2
[14] = Clearance in beagle dog plasma at 0.2 mg/kg, iv and 0.29 mg/kg, po administered in cassette format by LC-MS/MS method; assay type: ADME, organism-based, Canis lupus familiaris; procedure, shortened: as §2

Coagulation factor XI, sequence (P03951 19-387 limits assumed): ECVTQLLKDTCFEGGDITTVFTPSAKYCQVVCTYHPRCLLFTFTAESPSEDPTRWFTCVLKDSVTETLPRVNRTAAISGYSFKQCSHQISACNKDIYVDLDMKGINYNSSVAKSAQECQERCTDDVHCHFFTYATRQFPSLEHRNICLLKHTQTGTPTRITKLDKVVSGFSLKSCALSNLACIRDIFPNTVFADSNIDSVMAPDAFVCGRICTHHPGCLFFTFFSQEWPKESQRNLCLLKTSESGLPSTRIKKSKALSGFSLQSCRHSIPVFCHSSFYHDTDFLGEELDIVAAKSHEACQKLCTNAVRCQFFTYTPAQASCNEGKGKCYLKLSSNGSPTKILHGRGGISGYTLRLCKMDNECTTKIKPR
Coagulation factor XI, sequence (P03951 388-625 limits assumed): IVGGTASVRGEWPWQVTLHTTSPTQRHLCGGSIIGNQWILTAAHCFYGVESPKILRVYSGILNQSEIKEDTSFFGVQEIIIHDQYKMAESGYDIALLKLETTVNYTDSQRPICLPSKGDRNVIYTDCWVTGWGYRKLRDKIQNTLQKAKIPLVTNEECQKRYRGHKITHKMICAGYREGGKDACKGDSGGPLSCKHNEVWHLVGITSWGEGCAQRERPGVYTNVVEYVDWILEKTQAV
Vitamin K-dependent protein C, sequence (P04070 43-197 limits assumed): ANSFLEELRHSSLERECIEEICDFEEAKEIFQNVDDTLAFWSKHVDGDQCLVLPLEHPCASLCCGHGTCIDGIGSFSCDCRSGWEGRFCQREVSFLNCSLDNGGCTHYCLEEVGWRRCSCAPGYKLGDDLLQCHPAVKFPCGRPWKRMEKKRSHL
Vitamin K-dependent protein C, sequence (P04070 212-461 limits assumed): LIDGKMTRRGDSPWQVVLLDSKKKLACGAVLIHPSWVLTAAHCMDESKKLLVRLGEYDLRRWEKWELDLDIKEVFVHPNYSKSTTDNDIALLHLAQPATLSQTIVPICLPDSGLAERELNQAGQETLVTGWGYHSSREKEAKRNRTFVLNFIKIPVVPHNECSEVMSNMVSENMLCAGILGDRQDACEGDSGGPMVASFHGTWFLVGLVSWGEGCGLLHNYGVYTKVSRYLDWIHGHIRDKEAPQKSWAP
Plasminogen, sequence (P00747 97-580 limits assumed): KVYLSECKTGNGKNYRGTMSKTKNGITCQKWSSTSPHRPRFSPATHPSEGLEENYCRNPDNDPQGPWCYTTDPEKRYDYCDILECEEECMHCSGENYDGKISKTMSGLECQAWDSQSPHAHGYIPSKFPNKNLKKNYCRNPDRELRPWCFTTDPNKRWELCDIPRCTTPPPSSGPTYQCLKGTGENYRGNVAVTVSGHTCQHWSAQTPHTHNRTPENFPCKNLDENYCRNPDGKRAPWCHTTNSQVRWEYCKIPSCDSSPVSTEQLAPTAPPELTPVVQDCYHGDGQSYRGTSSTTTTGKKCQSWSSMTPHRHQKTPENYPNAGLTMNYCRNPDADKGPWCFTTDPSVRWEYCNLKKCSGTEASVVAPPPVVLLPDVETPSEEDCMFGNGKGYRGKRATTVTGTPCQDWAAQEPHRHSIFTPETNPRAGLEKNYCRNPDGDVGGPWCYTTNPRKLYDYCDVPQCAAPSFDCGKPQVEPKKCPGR
Plasminogen, sequence (P00747 581-810 limits assumed): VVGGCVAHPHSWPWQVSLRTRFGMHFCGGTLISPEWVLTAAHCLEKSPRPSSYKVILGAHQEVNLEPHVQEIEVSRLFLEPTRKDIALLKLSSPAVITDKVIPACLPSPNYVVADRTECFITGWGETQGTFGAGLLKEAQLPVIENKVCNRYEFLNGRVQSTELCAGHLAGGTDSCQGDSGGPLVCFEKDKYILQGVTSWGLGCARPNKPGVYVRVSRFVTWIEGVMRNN
Coagulation factor X, sequence (P00742 41-179 limits assumed): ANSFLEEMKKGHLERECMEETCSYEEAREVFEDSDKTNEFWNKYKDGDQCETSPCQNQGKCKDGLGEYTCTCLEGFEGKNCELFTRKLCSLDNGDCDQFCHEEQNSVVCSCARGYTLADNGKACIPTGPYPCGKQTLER
Coagulation factor X, sequence (P00742 235-488 limits assumed): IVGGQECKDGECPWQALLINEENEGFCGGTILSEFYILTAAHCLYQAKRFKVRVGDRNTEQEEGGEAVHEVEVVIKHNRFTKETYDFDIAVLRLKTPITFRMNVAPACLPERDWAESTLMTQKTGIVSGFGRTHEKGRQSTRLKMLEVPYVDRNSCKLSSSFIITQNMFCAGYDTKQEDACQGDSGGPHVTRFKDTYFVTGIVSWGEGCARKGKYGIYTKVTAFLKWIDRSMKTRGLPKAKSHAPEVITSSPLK
Tissue-type plasminogen activator, sequence (P00750 whole entry): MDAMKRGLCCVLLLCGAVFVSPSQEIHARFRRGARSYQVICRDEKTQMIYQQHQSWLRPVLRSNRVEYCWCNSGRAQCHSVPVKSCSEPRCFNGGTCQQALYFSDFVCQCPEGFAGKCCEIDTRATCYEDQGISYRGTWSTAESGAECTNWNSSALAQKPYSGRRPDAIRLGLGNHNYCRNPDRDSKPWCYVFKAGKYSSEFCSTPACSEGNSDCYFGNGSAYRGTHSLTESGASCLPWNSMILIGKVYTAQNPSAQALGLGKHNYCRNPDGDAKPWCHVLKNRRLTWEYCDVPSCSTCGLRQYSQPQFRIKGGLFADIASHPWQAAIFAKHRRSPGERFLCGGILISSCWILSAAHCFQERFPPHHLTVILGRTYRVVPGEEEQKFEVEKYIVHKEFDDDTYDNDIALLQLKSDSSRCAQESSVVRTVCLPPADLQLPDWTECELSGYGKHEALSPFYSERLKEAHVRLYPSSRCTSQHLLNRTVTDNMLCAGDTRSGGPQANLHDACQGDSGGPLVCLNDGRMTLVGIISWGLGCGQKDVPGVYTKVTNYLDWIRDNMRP
Plasma kallikrein, sequence (P03952 20-390 limits assumed): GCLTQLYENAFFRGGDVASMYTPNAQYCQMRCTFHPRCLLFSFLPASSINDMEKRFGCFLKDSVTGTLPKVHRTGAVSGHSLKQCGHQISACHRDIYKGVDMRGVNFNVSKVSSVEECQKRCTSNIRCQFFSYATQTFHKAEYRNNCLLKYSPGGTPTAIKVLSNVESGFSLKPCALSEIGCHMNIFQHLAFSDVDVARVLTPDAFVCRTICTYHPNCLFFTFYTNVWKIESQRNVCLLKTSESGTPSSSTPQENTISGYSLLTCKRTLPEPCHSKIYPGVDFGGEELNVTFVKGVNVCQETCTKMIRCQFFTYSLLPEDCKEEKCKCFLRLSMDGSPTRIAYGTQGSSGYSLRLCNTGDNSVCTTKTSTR
Plasma kallikrein, sequence (P03952 391-638 limits assumed): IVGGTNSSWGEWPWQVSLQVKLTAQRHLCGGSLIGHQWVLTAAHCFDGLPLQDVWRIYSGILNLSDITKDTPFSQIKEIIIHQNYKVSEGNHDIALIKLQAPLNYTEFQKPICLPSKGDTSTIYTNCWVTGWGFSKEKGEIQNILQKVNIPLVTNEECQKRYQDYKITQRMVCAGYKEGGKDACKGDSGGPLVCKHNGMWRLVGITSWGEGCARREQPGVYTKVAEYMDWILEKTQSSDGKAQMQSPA
Coagulation factor IX, sequence (P00740 47-191 limits assumed): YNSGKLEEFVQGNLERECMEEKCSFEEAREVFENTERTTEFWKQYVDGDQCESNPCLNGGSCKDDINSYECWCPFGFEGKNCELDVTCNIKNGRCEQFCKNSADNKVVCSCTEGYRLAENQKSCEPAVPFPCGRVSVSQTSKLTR
Coagulation factor IX, sequence (P00740 227-461 limits assumed): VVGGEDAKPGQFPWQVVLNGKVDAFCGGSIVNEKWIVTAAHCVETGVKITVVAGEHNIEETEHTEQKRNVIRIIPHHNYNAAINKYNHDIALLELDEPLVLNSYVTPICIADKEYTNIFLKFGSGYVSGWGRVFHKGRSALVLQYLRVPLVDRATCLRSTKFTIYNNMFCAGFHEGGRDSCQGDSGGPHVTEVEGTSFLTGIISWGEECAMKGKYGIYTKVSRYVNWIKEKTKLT

Ki (Coagulation factor XI) [µM]	SMILES	EC1.5 (Plasma) [µM]	other results
0.056	NC[C@H]1CC[C@H](C(=O)NC(Cc2ccccc2)c2cc(-c3ccc(N)cc3)ccn2)CC1 (mixture of isomers)	35	
0.0063	COC(=O)Nc1ccc(-c2ccnc([C@H](Cc3ccccc3)NC(=O)[C@H]3CC[C@H](CN)CC3)c2)cc1	2.6	Ki (Plasminogen): > 22.1 µM; clearance [1]: 0.054 L/h/kg; Ki (Plasma kallikrein): 0.042 µM; Vd [2]: 10 L/kg; Ki (Prothrombin): > 12.6 µM; AUC [3]: 194 nM·h; Ki [4]: > 14.1 µM; Ki (Coagulation factor X): > 9 µM; bioavailability [5]: 63%; Ki (Coagulation factor VII): > 12.2 µM; Ki [6]: > 30.2 µM; half-life [7]: 2.7 h; Ki (Coagulation factor IX): > 34.9 µM; Ki (Trypsin): 0.101 µM; Ki [8]: > 21.9 µM; Ki [9]: > 20.8 µM
0.024	NC[C@H]1CC[C@H](C(=O)NC(Cc2ccccc2)c2cc(-c3ccc(N)nc3)ccn2)CC1 (mixture of isomers)		
	NC[C@H]1CC[C@H](C(=O)N[C@@H](Cc2ccccc2)c2nc(-c3ccc4c(N)n[nH]c4c3)c(Cl)[nH]2)CC1	0.32	
0.01	NC[C@H]1CC[C@H](C(=O)NC(Cc2ccccc2)c2cc(-c3ccc4c(N)ncnc4c3)ccn2)CC1 (mixture of isomers)	2.8	
0.061	NC[C@H]1CC[C@H](C(=O)NC(Cc2ccccc2)c2cc(-c3ccc4[nH]ncc4c3)ccn2)CC1 (mixture of isomers)		
0.087	NC[C@H]1CC[C@H](C(=O)NC(Cc2ccccc2)c2cc(-c3ccc4cn[nH]c4c3)ccn2)CC1 (mixture of isomers)	>40	
0.11	Cn1[nH]c2ccc(-c3ccnc(C(Cc4ccccc4)NC(=O)[C@H]4CC[C@H](CN)CC4)c3)cc2c1=O (mixture of isomers)		
0.0079	COC(=O)Nc1ccc(-c2cc([C@H](Cc3ccccc3)NC(=O)[C@H]3CC[C@H](CN)CC3)ccn2)cc1	0.9	
0.0053	NC[C@H]1CC[C@H](C(=O)NC(Cc2ccccc2)c2cc(-c3ccc(N)c(C(=O)O)c3)ccn2)CC1 (mixture of isomers)	0.8	
0.012	COC(=O)Nc1ccc(-c2ccnc(C(Cc3ccccc3)NC(=O)[C@H]3CC[C@H](CN)CC3)c2)cc1 (mixture of isomers)	3.7	
0.0091	COC(=O)Nc1ccc(-c2cc([C@H](Cc3ccccc3)NC(=O)[C@H]3CC[C@H](CN)CC3)ncn2)cc1	1.2	Vd [10]: 5.4 L/kg; AUC [11]: 195 nM·h; bioavailability [12]: 66%; half-life [13]: 3.2 h; clearance [14]: 0.027 L/h/kg
0.0084	COC(=O)Nc1ccc(-c2cncc([C@H](Cc3ccccc3)NC(=O)[C@H]3CC[C@H](CN)CC3)c2)cc1	1.3	
0.087	COc1n[nH]c2ccc(-c3ccnc(C(Cc4ccccc4)NC(=O)[C@H]4CC[C@H](CN)CC4)c3)cc12 (mixture of isomers)	>40	
